Results reported in ChEMBL document CHEMBL2385052, “Identification of the fused bicyclic 4-amino-2-phenylpyrimidine derivatives as novel and potent PDE4 inhibitors” (Bioorg Med Chem Lett, 2013).
Activity calls are given as the source filed them. The calls are words filed in the database; no cut-off is given here.

Experiments:
[1] = Antiinflammatory activity in Balb/c mouse splenocytes assessed as LPS-induced TNF-alpha production after 18 to 24 hrs by AlphaLISA; type: functional, cell-based; details: Splenocyte
[2] = biological target: T1, 3',5'-cyclic-AMP phosphodiesterase 4B (Homo sapiens, UniProt Q07343); assay: Inhibition of human recombinant PDE4B (152 to 564 amino acids) using cAMP as substrate after 30 mins by plate reader analysis
[3] = Octanol-phosphate buffer partition coefficient, log D of the compound at pH 7.4 after 12 hrs by shake flask method; type: physicochemical
[4] = Permeability of the compound at pH 7.4 after 4 hrs by PAMPA; type: ADME; details: read-out: permeability
Procedure, shortened: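 Passive membrane permeability was measured by PAMPA at pH 7.4. The effective permeability coefficient Pe is reported in 10^-6 cm/sec.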

[5] = biological target: T1, 3',5'-cyclic-AMP phosphodiesterase 4B; assay: Inhibition of human recombinant PDE4B (152 to 564) using cAMP as substrate at 10 uM after 30 mins by plate reader analysis
Mus musculus = assay: Antiinflammatory activity in ip dosed BALB/c mouse assessed as inhibition of LPS-induced pulmonary neutrophilia administered 30 mins prior to LPS challenge measured after 4 to 5 hrs; type: functional; details: for ED50: read-out: ID50 (the source's name)

T1 sequence (Q07343 whole entry, the tested form may be a part): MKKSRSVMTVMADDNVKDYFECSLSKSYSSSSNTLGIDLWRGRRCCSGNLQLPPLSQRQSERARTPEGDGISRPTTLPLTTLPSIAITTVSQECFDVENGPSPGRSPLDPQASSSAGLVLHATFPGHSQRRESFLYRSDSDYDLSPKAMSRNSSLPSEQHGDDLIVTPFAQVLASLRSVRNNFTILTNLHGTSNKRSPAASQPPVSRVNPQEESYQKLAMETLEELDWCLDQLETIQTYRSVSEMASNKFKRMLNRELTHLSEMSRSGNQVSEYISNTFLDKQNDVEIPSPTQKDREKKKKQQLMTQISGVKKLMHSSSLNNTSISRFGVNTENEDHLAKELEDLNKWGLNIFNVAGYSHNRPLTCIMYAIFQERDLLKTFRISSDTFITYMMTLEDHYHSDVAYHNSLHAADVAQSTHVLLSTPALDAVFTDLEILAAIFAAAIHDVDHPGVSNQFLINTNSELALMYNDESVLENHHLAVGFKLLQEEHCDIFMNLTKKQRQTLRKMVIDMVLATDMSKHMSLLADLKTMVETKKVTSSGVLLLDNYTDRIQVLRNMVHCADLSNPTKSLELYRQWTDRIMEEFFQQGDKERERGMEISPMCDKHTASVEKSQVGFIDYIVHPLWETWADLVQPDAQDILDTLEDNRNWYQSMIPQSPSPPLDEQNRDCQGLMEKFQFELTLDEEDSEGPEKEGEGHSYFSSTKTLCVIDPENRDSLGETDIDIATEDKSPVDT

SMILES	IC50 [1] [µM]	IC50 [2] [µM]	also measured
O=C(Nc1c(Cl)cncc1Cl)c1ccc(OC(F)F)c(OCC2CC2)c1 [ROFLUMILAST]	0.0012		
CNC(=O)Cc1ccc(Nc2nc(-c3ccccc3)nc3c2S(=O)(=O)CCC3)cc1	0.035	0.027	
O=C(O)Cc1ccc(Nc2nc(-c3ccccc3)nc3c2CCC3)cc1		0.61	
NC(=O)Cc1ccc(Nc2nc(-c3ccccc3)nc3c2S(=O)(=O)CCC3)cc1	0.0085	0.016	logD at 12 h [3]: 2.9; Papp at 4 h [4]: > 500 nm/s
CC(C)(C)NC(=O)Cc1ccc(Nc2nc(-c3ccccc3)nc3c2S(=O)(=O)CCC3)cc1	0.0085	0.011	
O=C(O)Cc1ccc(Nc2nc(-c3ccccc3)nc3c2CCCCC3)cc1			inhibition [5]: 35%
O=C(O)CC1CCN(c2nc(-c3ccccc3)nc3c2CSC3)CC1		0.15	
CN(C)C(=O)Cc1ccc(Nc2nc(-c3ccccc3)nc3c2S(=O)(=O)CCC3)cc1	0.017	0.033	
CC(C)CNC(=O)Cc1ccc(Nc2nc(-c3ccccc3)nc3c2S(=O)(=O)CCC3)cc1	0.0047	0.0066	
O=C(O)Cc1ccc(Nc2nc(-c3ccccc3)nc3c2SCCC3)cc1	0.09	0.029	logD at 12 h [3]: 1.4; Papp at 4 h [4]: 155 nm/s
O=C(O)Cc1ccc(Nc2nc(-c3ccccc3)nc3c2S(=O)(=O)CC3)cc1	> 10	0.28	
O=C(O)Cc1ccc(Nc2nc(-c3ccccc3)nc3c2CS(=O)(=O)C3)cc1	0.97	0.14	logD at 12 h [3]: 0.016; Papp at 4 h [4]: < 20 nm/s
O=C(O)Cc1ccc(Nc2nc(-c3ccccc3)nc3sccc23)cc1		0.23	
O=C(O)CN1CCN(c2nc(-c3ccccc3)nc3c2CS(=O)(=O)C3)CC1		5	
O=C(O)Cc1ccc(Nc2nc(-c3ccccc3)nc3c2CSC3)cc1	0.22	0.029	logD at 12 h [3]: 1.3; Papp at 4 h [4]: 133 nm/s
O=C(O)Cc1ccc(Nc2nc(-c3ccccc3)nc3c2S(=O)(=O)CCC3)cc1	0.39	0.025	logD at 12 h [3]: 0.43; Papp at 4 h [4]: 58 nm/s
O=C(O)Cc1ccc(Nc2nc(-c3ccccc3)nc3c2CCCC3)cc1		0.43	
O=C(O)Cc1ccc(Nc2nc(-c3ccccc3)nc3c2CS(=O)(=O)CC3)cc1		7.9	
O=C(O)CN1CCC(Nc2nc(-c3ccccc3)nc3c2CS(=O)(=O)C3)CC1		3	
O=C(O)Cc1ccc(Nc2nc(-c3ccccc3)nc3c2COC3)cc1		2.2	
CC(C)(C)CNC(=O)Cc1ccc(Nc2nc(-c3ccccc3)nc3c2S(=O)(=O)CCC3)cc1	0.0008	0.0047	Activity (Mus musculus): inactive
CCCCNC(=O)Cc1ccc(Nc2nc(-c3ccccc3)nc3c2S(=O)(=O)CCC3)cc1	0.013	0.022	ED50 (Mus musculus): 23 mg/kg
O=C(O)CC1CCN(c2nc(-c3ccccc3)nc3c2CS(=O)(=O)C3)CC1		0.19	
CCCNC(=O)Cc1ccc(Nc2nc(-c3ccccc3)nc3c2S(=O)(=O)CCC3)cc1	0.0098	0.0075	ED50 (Mus musculus): 18 mg/kg
O=C(O)Cc1ccc(Nc2nc(-c3ccccc3)nc3c2CCS(=O)(=O)C3)cc1	> 10	0.028	logD at 12 h [3]: -0.45; Papp at 4 h [4]: < 20 nm/s
O=C(O)Cc1ccc(Nc2nc(-c3ccccc3)nc3ccccc23)cc1		0.48	
O=C(O)Cc1ccc(Nc2nc(-c3ccccc3)nc3ncccc23)cc1			inhibition [5]: 14%
O=C(Cc1ccc(Nc2nc(-c3ccccc3)nc3c2S(=O)(=O)CCC3)cc1)Nc1ccccc1	0.018	0.043	
O=C(O)CCc1ccc(Nc2nc(-c3ccccc3)nc3c2CS(=O)(=O)C3)cc1		0.8	
O=C(O)Cc1cccc(Nc2nc(-c3ccccc3)nc3c2CS(=O)(=O)C3)c1		2.5	
